Measurements reported in ChEMBL document CHEMBL1151747, “Orally bioavailable isothioureas block function of the chemokine receptor CXCR4 in vitro and in vivo” (J Med Chem, 2008).

Legend:
[1] = molecular target: T1, C-X-C chemokine receptor type 4 (Homo sapiens, UniProt P61073); experiment: Displacement of [125I]CXCL12 from CXCR4 in human CEM cells; type: cell-based, CCRF-CEM
Method in brief: (§1)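 Scintillation proximity assay. Membranes come from CEM cells (human CXCR4) or IR983F cells (rat CXCR4), prepared by homogenization in 20 mM HEPES, 1 mM EDTA pH 7.4 and stored at -80 °C. Nonspecific binding is defined with 400 nM unlabeled CXCL12. Incubation is 2 h at room temperature with shaking, then scintillation counting.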

[2] = Intrinsic clearance in human liver microsomes; type: ADME, Microsome
Method in brief: (§2)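 Compound is incubated with human or rat liver microsomes; intrinsic clearance is given in µL min-1 mg-1.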

[3] = Partition coefficient, log P of the compound; type: physicochemical; details: octanol/water
[4] = Distribution coefficient, log D of the compound; type: physicochemical; details: octanol/water
[5] = Tmax in Lewis rat at 10 mg/kg, po; type: ADME, organism-based; set-up: dose 10 mg/kg, route oral; details: in vivo
[6] = tested on: Human immunodeficiency virus 1; experiment: Antiviral activity against X4-tropic HIV1 3B assessed as inhibition of viral attachment; type: functional, organism-based; details: Human immunodeficiency virus 1, 3B
[7] = Solubility in pH 6.8 buffer; type: physicochemical
[8] = molecular target: T2, C-C chemokine receptor type 9 (Homo sapiens, UniProt P51686); experiment: Inhibition of CCR9
T2 sequence (P51686 whole entry): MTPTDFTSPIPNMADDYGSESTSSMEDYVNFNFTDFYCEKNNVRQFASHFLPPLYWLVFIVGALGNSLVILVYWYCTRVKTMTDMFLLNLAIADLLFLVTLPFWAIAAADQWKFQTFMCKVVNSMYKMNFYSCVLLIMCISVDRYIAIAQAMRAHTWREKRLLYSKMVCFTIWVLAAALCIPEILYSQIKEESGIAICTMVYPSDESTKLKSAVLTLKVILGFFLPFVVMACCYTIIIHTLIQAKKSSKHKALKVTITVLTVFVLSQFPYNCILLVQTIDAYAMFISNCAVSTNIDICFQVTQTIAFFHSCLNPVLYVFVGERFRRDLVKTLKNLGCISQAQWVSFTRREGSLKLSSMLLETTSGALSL

[9] = Half life in Lewis rat at 10 mg/kg, po; type: ADME, organism-based; set-up: dose 10 mg/kg, route oral; details: in vivo
Blood [10] = experiment: Inhibition of CXCL12-induced actin polymerization in rat whole blood; type: functional, tissue-based
Method in brief: (§3)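 EDTA whole blood (100 µL) is preincubated with inhibitor diluted in PBS for 10 min at room temperature. CXCL12 (100 nM final) is added for 25 s at ambient temperature. […] Neutrophil F-actin is read by flow cytometry.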

Cytochrome P450 3A4 = Cytochrome P450 3A4 (Homo sapiens, UniProt P08684); experiment: Inhibition of CYP3A4; type: ADME
Chain of Cytochrome P450 3A4 (P08684 whole entry): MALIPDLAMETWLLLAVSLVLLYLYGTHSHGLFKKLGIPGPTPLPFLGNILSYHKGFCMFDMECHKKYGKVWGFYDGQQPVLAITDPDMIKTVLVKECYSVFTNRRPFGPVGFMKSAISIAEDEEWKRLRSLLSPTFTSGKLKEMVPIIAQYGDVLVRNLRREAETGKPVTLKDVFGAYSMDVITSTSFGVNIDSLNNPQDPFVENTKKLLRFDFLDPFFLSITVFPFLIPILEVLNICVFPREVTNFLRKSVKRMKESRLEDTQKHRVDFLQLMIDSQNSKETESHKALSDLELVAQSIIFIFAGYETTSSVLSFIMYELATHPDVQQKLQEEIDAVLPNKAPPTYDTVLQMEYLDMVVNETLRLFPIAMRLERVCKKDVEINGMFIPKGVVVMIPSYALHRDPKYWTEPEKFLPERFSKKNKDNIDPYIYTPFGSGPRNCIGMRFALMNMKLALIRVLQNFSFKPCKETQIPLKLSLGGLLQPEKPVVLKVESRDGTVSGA

Cytochrome P450 2C9 = Cytochrome P450 2C9 (Homo sapiens, UniProt P11712); experiment: Inhibition of CYP2C9; type: ADME
Chain of Cytochrome P450 2C9 (P11712 whole entry): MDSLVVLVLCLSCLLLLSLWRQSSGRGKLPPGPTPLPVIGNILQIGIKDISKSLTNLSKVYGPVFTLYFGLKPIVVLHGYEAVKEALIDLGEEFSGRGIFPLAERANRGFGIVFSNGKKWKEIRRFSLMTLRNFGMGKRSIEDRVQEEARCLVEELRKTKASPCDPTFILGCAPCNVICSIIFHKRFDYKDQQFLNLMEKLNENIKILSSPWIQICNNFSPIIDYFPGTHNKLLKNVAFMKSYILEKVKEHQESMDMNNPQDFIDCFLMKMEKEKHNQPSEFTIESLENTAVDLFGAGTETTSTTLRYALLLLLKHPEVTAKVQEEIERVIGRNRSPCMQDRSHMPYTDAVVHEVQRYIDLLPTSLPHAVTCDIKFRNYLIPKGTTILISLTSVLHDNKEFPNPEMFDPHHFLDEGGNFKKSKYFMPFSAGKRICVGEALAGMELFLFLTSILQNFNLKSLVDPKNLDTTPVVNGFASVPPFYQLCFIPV

[11] = molecular target: T3, C-C chemokine receptor type 7 (Homo sapiens, UniProt P32248); experiment: Inhibition of CCR7
T3 sequence (P32248 whole entry): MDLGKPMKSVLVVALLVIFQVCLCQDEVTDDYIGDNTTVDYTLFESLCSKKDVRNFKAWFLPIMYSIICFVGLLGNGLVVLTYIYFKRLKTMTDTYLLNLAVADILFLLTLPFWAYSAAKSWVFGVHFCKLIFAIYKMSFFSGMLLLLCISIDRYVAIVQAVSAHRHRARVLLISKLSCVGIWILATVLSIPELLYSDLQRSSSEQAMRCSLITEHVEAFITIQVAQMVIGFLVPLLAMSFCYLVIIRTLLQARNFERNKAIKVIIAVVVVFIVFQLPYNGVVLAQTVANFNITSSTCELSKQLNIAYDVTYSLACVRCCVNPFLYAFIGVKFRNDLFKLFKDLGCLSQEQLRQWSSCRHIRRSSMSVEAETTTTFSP

[12] = Oral bioavailability in Lewis rat at 10 mg/kg; type: ADME, organism-based; details: in vivo
[13] = Intrinsic clearance in rat liver microsomes; type: ADME, Microsome; method in brief: as §2
[14] = Drug level in Lewis rat blood at 30 mg/kg/day administered through osmotic pump for 5 days; type: ADME, organism-based; details: other: administered through osmotic pump, read-out: Drug uptake
Method in brief: (§4)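 Lewis rats (n = 3) receive 30 mg/kg·d via osmotic pumps for 5 days. Blood is sampled on day 5 and analyzed ex vivo.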

Rattus norvegicus = experiment: Reduction in actin polymerization in Lewis rat blood at 30 mg/kg/day administered through osmotic pump for 5 days relative to control; type: functional; set-up: scale not given: the % may be the effect or the level left; method in brief: as §4
[15] = Solubility in pH 1.0 buffer; type: physicochemical
Cytochrome P450 1A2 = molecular target: T4, Cytochrome P450 1A2 (Homo sapiens, UniProt P05177); experiment: Inhibition of CYP1A2; type: ADME
T4 sequence (P05177 whole entry): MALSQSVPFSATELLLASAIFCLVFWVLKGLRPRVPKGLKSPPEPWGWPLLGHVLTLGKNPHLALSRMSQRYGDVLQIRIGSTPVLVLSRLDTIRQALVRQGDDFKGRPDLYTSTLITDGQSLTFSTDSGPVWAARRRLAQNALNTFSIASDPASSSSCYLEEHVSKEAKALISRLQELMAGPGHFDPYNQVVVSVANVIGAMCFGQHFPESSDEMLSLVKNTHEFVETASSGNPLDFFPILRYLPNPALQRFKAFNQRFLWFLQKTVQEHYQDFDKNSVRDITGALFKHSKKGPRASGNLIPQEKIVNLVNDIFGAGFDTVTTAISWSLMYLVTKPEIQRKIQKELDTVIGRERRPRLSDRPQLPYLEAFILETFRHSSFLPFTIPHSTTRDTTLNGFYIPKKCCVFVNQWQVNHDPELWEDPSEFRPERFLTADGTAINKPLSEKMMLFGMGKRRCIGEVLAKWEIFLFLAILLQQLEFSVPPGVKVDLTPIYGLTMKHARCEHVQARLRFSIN

[16] = molecular target: C-X-C chemokine receptor type 4 (Rattus norvegicus, UniProt O08565); experiment: Displacement of [125I]CXCL12 from CXCR4 in rat IR983F cells; type: cell-based; method in brief: as §1
Chain of C-X-C chemokine receptor type 4 (Rattus norvegicus, UniProt O08565) (O08565 whole entry): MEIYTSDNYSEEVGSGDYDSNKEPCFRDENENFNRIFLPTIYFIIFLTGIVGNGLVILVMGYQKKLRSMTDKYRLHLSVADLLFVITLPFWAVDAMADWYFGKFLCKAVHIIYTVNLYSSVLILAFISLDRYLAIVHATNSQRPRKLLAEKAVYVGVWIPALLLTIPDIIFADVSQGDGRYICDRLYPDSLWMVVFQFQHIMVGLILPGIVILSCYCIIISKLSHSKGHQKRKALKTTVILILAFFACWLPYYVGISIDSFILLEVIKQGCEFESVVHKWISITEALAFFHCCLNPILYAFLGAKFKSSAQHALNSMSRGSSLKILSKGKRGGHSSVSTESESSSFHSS

[17] = molecular target: T5, C-X-C chemokine receptor type 2 (Homo sapiens, UniProt P25025); experiment: Inhibition of CXCR2
T5 sequence (P25025 whole entry): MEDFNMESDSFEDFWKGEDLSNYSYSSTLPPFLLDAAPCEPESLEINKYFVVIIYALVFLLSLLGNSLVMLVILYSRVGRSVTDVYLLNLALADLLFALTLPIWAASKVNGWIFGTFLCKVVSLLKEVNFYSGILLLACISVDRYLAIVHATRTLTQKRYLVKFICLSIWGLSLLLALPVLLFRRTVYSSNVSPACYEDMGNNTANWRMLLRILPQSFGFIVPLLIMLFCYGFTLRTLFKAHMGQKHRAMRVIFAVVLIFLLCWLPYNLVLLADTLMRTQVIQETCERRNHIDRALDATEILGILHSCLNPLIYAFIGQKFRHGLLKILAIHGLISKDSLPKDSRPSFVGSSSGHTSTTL

Blood [18] = experiment: Inhibition of CXCL12-induced actin polymerization in human whole blood; type: functional, tissue-based; method in brief: as §3
[19] = molecular target: C-C chemokine receptor type 5 (Homo sapiens, UniProt P51681); experiment: Inhibition of CCR5
Chain of C-C chemokine receptor type 5 (P51681 whole entry): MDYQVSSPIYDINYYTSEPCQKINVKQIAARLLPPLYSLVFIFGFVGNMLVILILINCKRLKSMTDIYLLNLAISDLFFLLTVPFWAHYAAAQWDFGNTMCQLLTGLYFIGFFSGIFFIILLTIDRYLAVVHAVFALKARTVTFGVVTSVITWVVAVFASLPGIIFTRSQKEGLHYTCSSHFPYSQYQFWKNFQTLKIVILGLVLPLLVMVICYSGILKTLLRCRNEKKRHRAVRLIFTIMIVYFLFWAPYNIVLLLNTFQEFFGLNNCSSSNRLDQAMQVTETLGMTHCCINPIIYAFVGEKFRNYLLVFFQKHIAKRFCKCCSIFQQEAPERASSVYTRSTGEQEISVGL

[20] = Fraction unbound in human serum; type: ADME, cell-free
[21] = Dissociation constant, pKa of the compound; type: physicochemical
[22] = molecular target: T6, C-C chemokine receptor type 4 (Homo sapiens, UniProt P51679); experiment: Inhibition of CCR4
T6 sequence (P51679 whole entry): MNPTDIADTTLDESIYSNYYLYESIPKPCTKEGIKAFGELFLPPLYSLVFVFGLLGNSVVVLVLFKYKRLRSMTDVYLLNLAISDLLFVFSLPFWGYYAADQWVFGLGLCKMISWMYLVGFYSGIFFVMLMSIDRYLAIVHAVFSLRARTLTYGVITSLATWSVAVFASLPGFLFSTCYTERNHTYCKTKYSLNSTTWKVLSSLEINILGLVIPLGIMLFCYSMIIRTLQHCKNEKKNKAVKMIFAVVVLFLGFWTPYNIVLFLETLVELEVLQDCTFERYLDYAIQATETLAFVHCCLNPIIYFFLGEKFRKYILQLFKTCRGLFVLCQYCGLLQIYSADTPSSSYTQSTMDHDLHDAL

[23] = molecular target: T1, C-X-C chemokine receptor type 4; experiment: Activity at CXCR4 in human CEM cells assessed as inhibition of CXCL12-induced calcium mobilization; type: functional, cell-based, CCRF-CEM
Method in brief: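 CEM cells are loaded with 4 µM Fluo-4 for 1 h at 37 °C, washed, then preincubated with antagonist for 2 h. Wells are run in quadruplicate on FLIPR.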

[24] = Fraction unbound in rat serum; type: ADME, cell-free
Cytochrome P450 2C19 = Cytochrome P450 2C19 (Homo sapiens, UniProt P33261); experiment: Inhibition of CYP2C19; type: ADME
Chain of Cytochrome P450 2C19 (P33261 whole entry): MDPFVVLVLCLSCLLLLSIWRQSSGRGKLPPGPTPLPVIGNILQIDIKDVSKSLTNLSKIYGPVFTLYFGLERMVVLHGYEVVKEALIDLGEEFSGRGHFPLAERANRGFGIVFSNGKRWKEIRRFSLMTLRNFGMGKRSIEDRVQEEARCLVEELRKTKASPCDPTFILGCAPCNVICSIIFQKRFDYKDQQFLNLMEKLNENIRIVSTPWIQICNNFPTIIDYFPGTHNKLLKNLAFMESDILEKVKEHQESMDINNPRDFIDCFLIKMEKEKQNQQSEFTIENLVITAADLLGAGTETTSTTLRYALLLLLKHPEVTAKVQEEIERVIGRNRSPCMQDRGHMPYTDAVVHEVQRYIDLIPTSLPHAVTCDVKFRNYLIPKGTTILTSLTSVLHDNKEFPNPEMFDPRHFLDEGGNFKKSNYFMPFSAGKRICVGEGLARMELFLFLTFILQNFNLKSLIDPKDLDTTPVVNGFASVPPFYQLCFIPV

T1 sequence (P61073 whole entry): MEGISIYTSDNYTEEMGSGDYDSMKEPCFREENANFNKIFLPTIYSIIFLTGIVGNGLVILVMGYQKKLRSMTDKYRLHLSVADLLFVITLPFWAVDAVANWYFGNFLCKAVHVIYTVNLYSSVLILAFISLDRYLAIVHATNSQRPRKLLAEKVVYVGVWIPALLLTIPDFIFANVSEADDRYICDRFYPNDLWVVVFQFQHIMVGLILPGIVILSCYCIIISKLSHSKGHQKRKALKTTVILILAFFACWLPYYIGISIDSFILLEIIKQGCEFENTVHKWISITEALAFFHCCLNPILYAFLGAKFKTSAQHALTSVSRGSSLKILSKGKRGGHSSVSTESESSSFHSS

**Q.** For C1=C(CS/C(=N\C2CCCCC2)NC2CCCCC2)N2CCN=C2S1, which IC50 [1] is on record?
**A.** 48 nM

**Q.** And the microsomal CLint [2]?
**A.** 51 µL/min/mg

**Q.** And the logP [3]?
**A.** 3.5

**Q.** What about the logD [4] of the same compound?
**A.** -0.2

**Q.** What about the Tmax [5] of the same compound?
**A.** 30 min

**Q.** What about the IC50 [6] of the same compound?
**A.** 40 nM

**Q.** What about the IC90 [6] of the same compound?
**A.** 720 nM

**Q.** What about the solubility [7] of the same compound?
**A.** > 5000 µg/mL

**Q.** What about the IC50 [8] of the same compound?
**A.** > 3 µM

**Q.** And the half-life [9]?
**A.** 432 min

**Q.** And the IC50 (Blood [10])?
**A.** 86 nM

**Q.** What about the IC50 (Cytochrome P450 3A4) of the same compound?
**A.** 3.86 µM

**Q.** What about the IC50 (Cytochrome P450 2C9) of the same compound?
**A.** > 10 µM

**Q.** And the IC50 [11]?
**A.** > 3 µM

**Q.** And the bioavailability [12]?
**A.** 14%

**Q.** What about the microsomal CLint [13] of the same compound?
**A.** 411 µL/min/mg

**Q.** What about the concentration at 120 h [14] of the same compound?
**A.** 1000 nM

**Q.** What about the Activity (Rattus norvegicus) of the same compound?
**A.** >80%

**Q.** What about the solubility [15] of the same compound?
**A.** > 5000 µg/mL

**Q.** What about the IC50 (Cytochrome P450 1A2) of the same compound?
**A.** > 10 µM

**Q.** And the IC50 [16]?
**A.** 55 nM

**Q.** What about the IC50 [17] of the same compound?
**A.** > 3 µM

**Q.** What about the IC50 (Blood [18]) of the same compound?
**A.** 32 nM

**Q.** What about the IC50 [19] of the same compound?
**A.** > 3 µM

**Q.** And the fraction unbound [20]?
**A.** 0.29

**Q.** What about the pKa [21] of the same compound?
**A.** 7.7

**Q.** What about the IC50 [22] of the same compound?
**A.** > 3 µM

**Q.** What about the IC50 [23] of the same compound?
**A.** 11 nM

**Q.** What about the fraction unbound [24] of the same compound?
**A.** 0.54

**Q.** And the IC50 (Cytochrome P450 2C19)?
**A.** > 10 µM
